The text below walks through data of ChEMBL document CHEMBL1148142, “New metabolites from sponge-derived fungi Curvularia lunata and Cladosporium herbarum” (J Nat Prod, 2002).

Active and inactive are the calls of the source. The calls are words filed in the database; no cut-off is given here.

The test system of test [1] is Staphylococcus aureus. Kind of test: Antibacterial activity against Staphylococcus aureus ATCC 25923 at 5 ug/disk by agar plate diffusion assay. Particulars: read-out: IZ. It is filed as functional. The essentials:
(§1)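 Paper disks (5.5 mm) loaded with 5 or 10 μg of pure compound, laid on agar plates seeded with the test organism. Plates incubated 24 h at 37 °C, then inspected for inhibition zones.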

In test [2] the test system is Staphylococcus aureus. Kind of test: Antibacterial activity against Staphylococcus aureus ATCC 25923 at 10 ug/disk by agar plate diffusion assay. The class given is functional. Particulars: read-out: IZ. A digest of the protocol:
as §1

Test [3] concerns Bacillus subtilis. Kind of test: Antibacterial activity against Bacillus subtilis 168 at 5 ug/disk by agar plate diffusion assay. It is filed as functional. Particulars: read-out: IZ. A digest of the protocol: as §1
Test [4] concerns Escherichia coli. In words: Antibacterial activity against Escherichia coli ATCC 25922 at 5 ug/disk by agar plate diffusion assay. It is filed as functional. Particulars: read-out: IZ. The essentials: as §1
In test [5] the test system is Bacillus subtilis. Kind of test: Antibacterial activity against Bacillus subtilis 168 at 10 ug/disk by agar plate diffusion assay. The class given is functional. Particulars: read-out: IZ. A digest of the protocol: as §1
In test [6] the test system is Escherichia coli. Kind of test: Antibacterial activity against Escherichia coli ATCC 25922 at 10 ug/disk by agar plate diffusion assay. Particulars: read-out: IZ. The class given is functional. A digest of the protocol:
as §1

In test [7] the test system is Escherichia coli. Kind of test: Antibacterial activity against Escherichia coli HBI 101 at 5 ug/disk by agar plate diffusion assay. Particulars: read-out: IZ. It is filed as functional. A digest of the protocol: as §1
Test [8] has as its system Escherichia coli. In words: Antibacterial activity against Escherichia coli HBI 101 at 10 ug/disk by agar plate diffusion assay. The class given is functional. Particulars: read-out: IZ. The essentials: as §1
The subject of test [9] is Candida albicans. In words: Antifungal activity against Candida albicans at 5 ug/disk by agar plate diffusion assay. It is filed as functional, organism-based. The essentials: as §1
Test [10] relates to Candida albicans. In words: Antifungal activity against Candida albicans at 10 ug/disk by agar plate diffusion assay. The class given is functional, organism-based. A digest of the protocol: as §1
A further test relates to HL-60. In words: Cytotoxicity against human HL60 cells. It is filed as functional, cell-based.

For the compound `COc1cc(O)c2c(c1)C(=O)c1cc(O)cc(O)c1C2=O` [LUNATIN], the zone of inhibition at 5 µg/disc in the test with Staphylococcus aureus [1] amounted to 8.5 mm; with Bacillus subtilis [3], 7.5 mm; in the test with Escherichia coli [4], 9 mm; with Escherichia coli [7], 8 mm. For the same compound, the zone of inhibition at 10 µg/disc was 10 mm with Staphylococcus aureus [2], 9 mm in the test on Bacillus subtilis [5], 11 mm in the test with Escherichia coli [6] and 10.5 mm with Escherichia coli [8]. Further, the result in the test with Candida albicans [9] and with Candida albicans [10] was inactive.

As for `O=C(O)CC1OC(=O)c2c(O)cc(O)cc21` (stereo unspecified), the Activity entry in the test on HL-60 was “Not toxic”.

On to `COc1cc(O)c2c(c1)C(=O)C13C(=C(O)C4[C@@H](O)C1C1[C@H](O)C3C(O)=C3C(=O)c5c(O)cc(OC)cc5C(=O)C341)C2=O` (stereo partly specified) [CYTOSKYRIN A], for which the zone of inhibition at 5 µg/disc in the test with Staphylococcus aureus [1] worked out at 8.5 mm; with Bacillus subtilis [3] it was 8 mm; in the test with Escherichia coli [4], 9 mm; with Escherichia coli [7], 8 mm. Also, the zone of inhibition at 10 µg/disc was 10 mm in the test with Staphylococcus aureus [2], 12 mm with Bacillus subtilis [5], 11 mm with Escherichia coli [6] and 9 mm in the test with Escherichia coli [8]. The result with Candida albicans [9] and with Candida albicans [10] was inactive.
